Consider 19 compounds from ChEMBL document CHEMBL1140106, “Blocking estrogen signaling after the hormone: pyrimidine-core inhibitors of estrogen receptor-coactivator binding” (J Med Chem, 2008).

Series [1] deals with T1, Estrogen receptor (Homo sapiens, UniProt P03372).
T1 sequence (P03372 whole entry): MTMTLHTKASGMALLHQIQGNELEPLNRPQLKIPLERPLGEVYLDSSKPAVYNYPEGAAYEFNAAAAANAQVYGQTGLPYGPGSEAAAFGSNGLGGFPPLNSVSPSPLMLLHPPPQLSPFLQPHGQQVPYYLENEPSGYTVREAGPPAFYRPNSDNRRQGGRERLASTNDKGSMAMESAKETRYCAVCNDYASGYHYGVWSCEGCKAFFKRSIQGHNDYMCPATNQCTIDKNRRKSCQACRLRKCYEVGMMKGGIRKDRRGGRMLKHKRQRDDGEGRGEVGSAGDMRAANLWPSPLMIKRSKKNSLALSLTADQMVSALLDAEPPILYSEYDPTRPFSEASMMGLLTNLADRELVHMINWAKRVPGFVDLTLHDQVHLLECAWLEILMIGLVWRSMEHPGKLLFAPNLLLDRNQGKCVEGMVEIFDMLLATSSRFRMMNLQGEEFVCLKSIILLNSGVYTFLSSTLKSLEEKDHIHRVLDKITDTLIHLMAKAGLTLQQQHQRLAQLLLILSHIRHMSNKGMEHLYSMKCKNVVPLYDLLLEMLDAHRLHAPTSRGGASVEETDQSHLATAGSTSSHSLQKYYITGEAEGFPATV
Briefly: Binding affinity to ERalpha assessed as inhibition of fluorescein-labeled nuclear receptor domain of steroid receptor coactivator 3 by TR-FRET assay. The essentials:
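Fluorescein-SRC-3-NRD (50 nM) was then added for 1 h at room temperature in the dark. Buffer: 20 mM Tris pH 7.5, 0.01% NP40, 50 mM NaCl. SRC-1 Box II peptide served as positive control.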

In series [2] the target is T2, Estrogen receptor beta (Homo sapiens, UniProt Q92731). Briefly: Binding affinity to ERbeta assessed as inhibition of fluorescein-labeled nuclear receptor domain of steroid receptor coactivator 3 by TR-FRET assay.
For series [3], the target named is T1, Estrogen receptor. Briefly: Binding affinity to ERalpha assessed as inhibition of steroid receptor coactivator 2 interaction by fluorescence polarization assay. Background: Polarisation of emitted light reports the rotation of a fluorescent probe.
Series [4] concerns the target T1, Estrogen receptor. Briefly: Antagonist activity at ERalpha in human HEC1 cells assessed as inhibition of estrogen-induced transcriptional activity after 24 hrs by reporter gene assay. In kind it is functional, cell-based, HEC-1. The essentials:
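HEC-1 cells, which lack endogenous ER, were lipofectin-transfected with full-length ERα vector, 2ERE-luciferase reporter and pCMV β-gal as internal control. After 6 h the medium was changed to 5% charcoal-dextran-treated calf serum with ligands.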
A general note: In a reporter assay the amount or activity of a reporter protein is the signal.

The target of series [5] is T2, Estrogen receptor beta. Briefly: Antagonist activity at ERbeta in human HEC1 cells assessed as inhibition of estrogen-induced transcriptional activity after 24 hrs by reporter gene assay. Format: functional, cell-based, HEC-1.
The target of series [6] is T1, Estrogen receptor. Briefly: Binding affinity to ERalpha assessed as inhibition of steroid receptor coactivator interaction in african green monkey COS7 cells by mammalian 2 hybrid assay. Format: cell-based, COS-7.
The nature of series [7]: Cytotoxicity against human HEC1 cells assessed as decrease in viable cell count at 20 uM. In kind it is cell-based. The following applies: hec-1, 20 µM.

T2 sequence (Q92731 whole entry, the tested form may be a part): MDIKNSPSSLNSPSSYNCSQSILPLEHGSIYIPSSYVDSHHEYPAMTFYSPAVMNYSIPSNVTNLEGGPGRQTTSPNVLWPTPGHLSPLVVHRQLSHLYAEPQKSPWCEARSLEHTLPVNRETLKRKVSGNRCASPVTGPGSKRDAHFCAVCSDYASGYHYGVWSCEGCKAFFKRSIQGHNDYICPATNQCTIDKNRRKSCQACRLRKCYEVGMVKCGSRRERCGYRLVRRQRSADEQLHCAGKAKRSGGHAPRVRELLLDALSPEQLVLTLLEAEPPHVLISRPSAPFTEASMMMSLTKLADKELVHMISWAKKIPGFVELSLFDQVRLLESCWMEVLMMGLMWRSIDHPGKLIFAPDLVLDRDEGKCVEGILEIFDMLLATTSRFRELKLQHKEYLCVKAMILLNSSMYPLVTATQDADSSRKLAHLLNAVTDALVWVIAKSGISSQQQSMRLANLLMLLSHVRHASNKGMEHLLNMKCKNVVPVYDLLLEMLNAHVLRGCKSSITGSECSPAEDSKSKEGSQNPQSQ

For `c1ccc(CCc2cc(NCc3ccccc3)nc(NCc3ccccc3)n2)cc1`, the Ki (in general, a measure of affinity in units of concentration, obtained from inhibition or displacement) is greater than 1000 µM at Estrogen receptor [1], greater than 1000 µM at Estrogen receptor beta [2] and 49 µM on Estrogen receptor [3]. At Estrogen receptor [4], the half-maximal inhibitory concentration (IC50) (in general, the concentration that inhibits the measured activity by half) is greater than 1000 µM.
Take `CC(C)CCc1cc(NCC(C)C)nc(NCC(C)C)n1`: the inhibition constant Ki on Estrogen receptor beta [2] was greater than 1000 µM. In addition, at Estrogen receptor beta [5], the IC50 is greater than 1000 µM.
As for `CC(C)(C)OC(=O)N(Cc1cccc2ccccc12)c1cc(CCc2ccccc2)nc(NCc2cccc3ccccc23)n1`, the Ki at Estrogen receptor [1] and on Estrogen receptor beta [2] was greater than 1000 µM throughout. Also, on Estrogen receptor [4], the concentration for half-maximal inhibition (IC50) is greater than 1000 µM.
Take `N=C(N)N/N=C/C1=C(Cl)c2ccccc2CC1`: the IC50 on Estrogen receptor [6] is 5.5 µM.
In the case of `CC(C)CCc1cc(NCC(C)C)nc(OCC(C)C)n1`, the inhibition constant (Ki) at Estrogen receptor [1] and on Estrogen receptor beta [2] was greater than 1000 µM throughout. On Estrogen receptor [4], the half-maximal inhibitory concentration (IC50) worked out at 6.9 µM. Moreover, the result in series [7] was Active.
Regarding `CC(C)CNc1cc(/C=C/c2ccccc2)nc(NCc2ccccc2)n1`, the inhibition constant (Ki) at Estrogen receptor [1] and on Estrogen receptor beta [2] was greater than 1000 µM throughout. Besides, the IC50 at Estrogen receptor [4] was determined as 12 µM. In series [7], the outcome was Active.
As to `CC(C)CNc1cc(NCc2ccccc2)nc(NCC(C)C)n1`, the Ki on Estrogen receptor beta [2] was greater than 1000 µM. Besides, the half-inhibitory concentration (IC50) at Estrogen receptor [4] is 9.5 µM; at Estrogen receptor beta [5] it was greater than 1000 µM.
Regarding `CC(C)CCc1cc(NCc2cccc3ccccc23)nc(NCc2cccc3ccccc23)n1`, the Ki at Estrogen receptor [1] and at Estrogen receptor beta [2] was greater than 1000 µM each time. In addition, the half-inhibitory concentration (IC50) on Estrogen receptor [4] is greater than 1000 µM.
In the case of `CC(C)CCc1cc(OCc2ccccc2)nc(OCc2ccccc2)n1`, the Ki on Estrogen receptor [1] and on Estrogen receptor beta [2] was greater than 1000 µM throughout. Besides, at Estrogen receptor [4], the IC50 was greater than 1000 µM.
On to `CC(C)CCc1cc(NCC(C)C)nc(NCc2ccccc2)n1`, for which the Ki at Estrogen receptor [1] is 7.9 µM; on Estrogen receptor beta [2], greater than 1000 µM. Also, the IC50 at Estrogen receptor [4] amounted to 1.8 µM. Moreover, in series [7], the result was Active.
On to `CC(C)CNc1cc(NCC(C)C)nc(NCC(C)C)n1`, for which, on Estrogen receptor beta [2], the Ki was found to be 299 µM. Besides, the result in series [7] was Active.
Turning to `C(=C\c1cc(OCc2ccccc2)nc(OCc2ccccc2)n1)/c1ccccc1`, the inhibition constant (Ki) on Estrogen receptor [1] and on Estrogen receptor beta [2] was greater than 1000 µM in each case. Also, the IC50 at Estrogen receptor [4] was greater than 1000 µM.
For the compound `CC(C)CNc1cc(CCc2ccccc2)nc(NCC(C)C)n1`, the inhibitory constant (Ki) at Estrogen receptor [1] is 5.8 µM; on Estrogen receptor beta [2], greater than 1000 µM. Moreover, the figures for the IC50 on Estrogen receptor [4] and at Estrogen receptor beta [5] were 2.1 µM and greater than 1000 µM, respectively. Also, in series [7], the result was Active.
In the case of `c1ccc(CCc2cc(NCc3cccc4ccccc34)nc(NCc3ccccc3)n2)cc1`, the Ki on Estrogen receptor [1] and at Estrogen receptor beta [2] was greater than 1000 µM in each case. Further, on Estrogen receptor [4], the IC50 was greater than 1000 µM.
For the compound `CC(C)CNc1cc(CCc2ccccc2)nc(NCc2cccc3ccccc23)n1`, the Ki at Estrogen receptor [1] and on Estrogen receptor beta [2] was greater than 1000 µM in each case. Besides, at Estrogen receptor [4], the IC50 is greater than 1000 µM.
As for `CC(C)COc1cc(CCc2ccccc2)nc(OCC(C)C)n1`, the inhibition constant Ki on Estrogen receptor [1] and at Estrogen receptor beta [2] was greater than 1000 µM throughout. In addition, on Estrogen receptor [4], the concentration for half-maximal inhibition (IC50) was greater than 1000 µM.
Take `CC(C)COc1cc(/C=C/c2ccccc2)nc(OCC(C)C)n1`: the inhibitory constant (Ki) at Estrogen receptor [1] and on Estrogen receptor beta [2] was greater than 1000 µM in each case. Moreover, the IC50 on Estrogen receptor [4] is greater than 1000 µM.
`c1ccc(CCc2cc(OCc3ccccc3)nc(OCc3ccccc3)n2)cc1`: the Ki at Estrogen receptor [1] and on Estrogen receptor beta [2] was greater than 1000 µM throughout. In addition, the 50% inhibitory concentration (IC50) at Estrogen receptor [4] was greater than 1000 µM.
As to `CC(C)CNc1cc(/C=C/c2ccccc2)nc(NCc2cccc3ccccc23)n1`, the Ki at Estrogen receptor [1] and on Estrogen receptor beta [2] was greater than 1000 µM throughout. At Estrogen receptor [4], the IC50 was greater than 1000 µM.
